Assay results published in ChEMBL document CHEMBL5055621, “Synthesis and Characterization of the Novel Rodent-Active and CNS-Penetrant P2X7 Receptor Antagonist Lu AF27139” (J Med Chem, 2021).

Tests used:
[1] = Cmax in rat at 2 mg/kg, po; assay type: ADME, organism-based; parameters: dose 2 mg/kg, route po; conditions: in vivo
Summary of the method: (§1)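 Rats received 1 mg/kg iv or 2 mg/kg po. The plasma concentration–time profile was analysed by a noncompartmental model to give half-life, Cmax, Tmax and absolute oral bioavailability.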

[2] = Tmax in male rat at 3 mg/kg, po after 7 days; assay type: ADME, organism-based; conditions: in vivo, time 7 day
[3] = molecular target: Voltage-dependent L-type calcium channel subunit alpha-1C (Homo sapiens, UniProt Q13936); assay: Inhibition of human Cav1.2 at 10 uM
Summary of the method: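 Human Nav1.5, Cav1.2 and KCNQ1/minK channels were tested at 10 μM.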

[4] = Free plasma concentration in rat at 100 mg/kg, po after 2 hrs by ex vivo equilibrium dialysis; assay type: ADME, organism-based
Summary of the method: (§2)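 Male Sprague–Dawley rats were dosed orally at 1–100 mg/kg, and total plasma concentration was measured at 1 and 2 h. This was multiplied by fraction unbound from ex vivo equilibrium dialysis; mean ± SEM, n = 3 animals.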

[5] = Free plasma concentration in rat at 1 mg/kg, po after 1 hr by ex vivo equilibrium dialysis; assay type: ADME, organism-based; summary of the method: as §2
[6] = AUC (0 to 8 hrs) in female mouse at 100 mg/kg, po administered as single dose; conditions: in vivo
[7] = Tmax in rat at 2 mg/kg, po; assay type: ADME, organism-based; conditions: in vivo; summary of the method: as §1
[8] = Cmax in female mouse at 100 mg/kg, po after 14 days; conditions: in vivo
in vitro = conditions: human, liver microsomes
[9] = Absolute oral bioavailability in rat at 2 mg/kg; assay type: ADME, organism-based; conditions: in vivo; summary of the method: as §1
[10] = Tmax in male rat at 150 mg/kg, po after 7 days; assay type: ADME, organism-based; conditions: in vivo, time 7 day
Cytochrome P450 2C8 = molecular target: T1, Cytochrome P450 2C8 (Homo sapiens, UniProt P10632); assay: Inhibition of CYP2C8 (unknown origin) upto 25 uM; assay type: ADME
T1 sequence (P10632 whole entry): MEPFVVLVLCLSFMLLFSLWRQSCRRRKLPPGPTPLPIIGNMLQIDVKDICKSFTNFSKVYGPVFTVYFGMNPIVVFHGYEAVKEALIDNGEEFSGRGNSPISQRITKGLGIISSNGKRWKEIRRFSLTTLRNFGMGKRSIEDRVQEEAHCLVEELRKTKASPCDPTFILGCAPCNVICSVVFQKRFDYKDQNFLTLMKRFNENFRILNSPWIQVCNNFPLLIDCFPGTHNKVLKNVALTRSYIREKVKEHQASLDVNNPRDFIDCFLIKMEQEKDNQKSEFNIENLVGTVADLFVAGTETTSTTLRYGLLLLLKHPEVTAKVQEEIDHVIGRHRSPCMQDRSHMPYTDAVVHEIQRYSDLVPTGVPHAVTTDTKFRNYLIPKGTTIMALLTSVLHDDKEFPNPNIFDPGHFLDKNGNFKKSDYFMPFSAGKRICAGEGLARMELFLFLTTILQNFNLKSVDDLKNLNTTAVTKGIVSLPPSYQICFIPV

P2X purinoceptor 7 = molecular target: T2, P2X purinoceptor 7 (Rattus norvegicus, UniProt Q64663); assay: Antagonist activity at rat P2X7 receptor expressed in HEK293 cells assessed as inhibition of BzATP-induced calcium-flux measured after 60 mins by FLIPR analysis; assay type: cell-based
T2 sequence (Q64663 whole entry): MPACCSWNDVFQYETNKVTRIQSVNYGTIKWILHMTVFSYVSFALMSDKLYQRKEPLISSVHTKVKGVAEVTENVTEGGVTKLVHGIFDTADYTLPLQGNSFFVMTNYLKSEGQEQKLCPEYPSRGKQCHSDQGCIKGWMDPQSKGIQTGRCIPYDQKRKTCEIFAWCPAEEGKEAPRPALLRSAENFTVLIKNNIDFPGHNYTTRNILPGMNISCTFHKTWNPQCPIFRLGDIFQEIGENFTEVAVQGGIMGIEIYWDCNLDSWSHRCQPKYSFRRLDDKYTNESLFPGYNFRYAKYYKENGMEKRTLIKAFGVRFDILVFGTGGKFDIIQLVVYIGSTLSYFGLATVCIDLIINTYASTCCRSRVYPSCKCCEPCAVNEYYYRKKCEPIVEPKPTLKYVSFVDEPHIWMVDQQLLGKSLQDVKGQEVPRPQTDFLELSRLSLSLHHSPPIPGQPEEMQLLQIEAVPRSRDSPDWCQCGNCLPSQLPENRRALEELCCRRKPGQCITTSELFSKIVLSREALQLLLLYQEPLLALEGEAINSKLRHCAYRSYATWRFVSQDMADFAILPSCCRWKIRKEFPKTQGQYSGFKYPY
Summary of the method: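 Stable rat or mouse P2X7 HEK293 cells in HBSS/20 mM HEPES/2.5 mM probenecid/0.05% BSA, pH 7.4, were loaded with Fluo-4 NW (37 °C 30 min, RT 30 min). After 30 min at RT, calcium fluorescence was read by FLIPR; n ≥ 3.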

Cytochrome P450 1A2 = molecular target: T3, Cytochrome P450 1A2 (Homo sapiens, UniProt P05177); assay: Inhibition of CYP1A2 (unknown origin) upto 25 uM; assay type: ADME
T3 sequence (P05177 whole entry): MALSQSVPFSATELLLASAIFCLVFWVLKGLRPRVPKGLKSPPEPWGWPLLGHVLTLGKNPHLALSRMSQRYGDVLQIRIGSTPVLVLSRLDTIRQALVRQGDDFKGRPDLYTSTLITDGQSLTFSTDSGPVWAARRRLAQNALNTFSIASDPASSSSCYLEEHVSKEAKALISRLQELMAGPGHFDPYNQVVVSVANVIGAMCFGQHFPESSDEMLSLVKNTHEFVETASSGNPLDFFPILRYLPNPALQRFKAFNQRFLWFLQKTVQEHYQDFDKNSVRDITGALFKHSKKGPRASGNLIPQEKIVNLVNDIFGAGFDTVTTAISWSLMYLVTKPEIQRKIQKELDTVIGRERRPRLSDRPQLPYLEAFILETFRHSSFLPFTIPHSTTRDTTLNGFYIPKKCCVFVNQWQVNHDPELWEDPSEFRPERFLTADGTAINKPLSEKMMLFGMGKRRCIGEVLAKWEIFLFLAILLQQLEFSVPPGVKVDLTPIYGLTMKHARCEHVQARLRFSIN

[11] = Cmax in female mouse at 100 mg/kg, po administered as single dose; conditions: in vivo
Mus musculus = assay: Toxicity in C57BL/6NCrl mouse assessed as histological changes up to 100 mg/kg, po bid by 14 days exploratory toxicology study; assay type: organism-based; conditions: in vivo, 336 h, time 14 day
Summary of the method: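 Exploratory 14-day repeat oral toxicity study in mice with dosing twice daily (bid) up to 100 mg/kg. Endpoints were macroscopic pathology, histology and hematology.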

Sequence of Voltage-dependent L-type calcium channel subunit alpha-1C (Q13936 whole entry): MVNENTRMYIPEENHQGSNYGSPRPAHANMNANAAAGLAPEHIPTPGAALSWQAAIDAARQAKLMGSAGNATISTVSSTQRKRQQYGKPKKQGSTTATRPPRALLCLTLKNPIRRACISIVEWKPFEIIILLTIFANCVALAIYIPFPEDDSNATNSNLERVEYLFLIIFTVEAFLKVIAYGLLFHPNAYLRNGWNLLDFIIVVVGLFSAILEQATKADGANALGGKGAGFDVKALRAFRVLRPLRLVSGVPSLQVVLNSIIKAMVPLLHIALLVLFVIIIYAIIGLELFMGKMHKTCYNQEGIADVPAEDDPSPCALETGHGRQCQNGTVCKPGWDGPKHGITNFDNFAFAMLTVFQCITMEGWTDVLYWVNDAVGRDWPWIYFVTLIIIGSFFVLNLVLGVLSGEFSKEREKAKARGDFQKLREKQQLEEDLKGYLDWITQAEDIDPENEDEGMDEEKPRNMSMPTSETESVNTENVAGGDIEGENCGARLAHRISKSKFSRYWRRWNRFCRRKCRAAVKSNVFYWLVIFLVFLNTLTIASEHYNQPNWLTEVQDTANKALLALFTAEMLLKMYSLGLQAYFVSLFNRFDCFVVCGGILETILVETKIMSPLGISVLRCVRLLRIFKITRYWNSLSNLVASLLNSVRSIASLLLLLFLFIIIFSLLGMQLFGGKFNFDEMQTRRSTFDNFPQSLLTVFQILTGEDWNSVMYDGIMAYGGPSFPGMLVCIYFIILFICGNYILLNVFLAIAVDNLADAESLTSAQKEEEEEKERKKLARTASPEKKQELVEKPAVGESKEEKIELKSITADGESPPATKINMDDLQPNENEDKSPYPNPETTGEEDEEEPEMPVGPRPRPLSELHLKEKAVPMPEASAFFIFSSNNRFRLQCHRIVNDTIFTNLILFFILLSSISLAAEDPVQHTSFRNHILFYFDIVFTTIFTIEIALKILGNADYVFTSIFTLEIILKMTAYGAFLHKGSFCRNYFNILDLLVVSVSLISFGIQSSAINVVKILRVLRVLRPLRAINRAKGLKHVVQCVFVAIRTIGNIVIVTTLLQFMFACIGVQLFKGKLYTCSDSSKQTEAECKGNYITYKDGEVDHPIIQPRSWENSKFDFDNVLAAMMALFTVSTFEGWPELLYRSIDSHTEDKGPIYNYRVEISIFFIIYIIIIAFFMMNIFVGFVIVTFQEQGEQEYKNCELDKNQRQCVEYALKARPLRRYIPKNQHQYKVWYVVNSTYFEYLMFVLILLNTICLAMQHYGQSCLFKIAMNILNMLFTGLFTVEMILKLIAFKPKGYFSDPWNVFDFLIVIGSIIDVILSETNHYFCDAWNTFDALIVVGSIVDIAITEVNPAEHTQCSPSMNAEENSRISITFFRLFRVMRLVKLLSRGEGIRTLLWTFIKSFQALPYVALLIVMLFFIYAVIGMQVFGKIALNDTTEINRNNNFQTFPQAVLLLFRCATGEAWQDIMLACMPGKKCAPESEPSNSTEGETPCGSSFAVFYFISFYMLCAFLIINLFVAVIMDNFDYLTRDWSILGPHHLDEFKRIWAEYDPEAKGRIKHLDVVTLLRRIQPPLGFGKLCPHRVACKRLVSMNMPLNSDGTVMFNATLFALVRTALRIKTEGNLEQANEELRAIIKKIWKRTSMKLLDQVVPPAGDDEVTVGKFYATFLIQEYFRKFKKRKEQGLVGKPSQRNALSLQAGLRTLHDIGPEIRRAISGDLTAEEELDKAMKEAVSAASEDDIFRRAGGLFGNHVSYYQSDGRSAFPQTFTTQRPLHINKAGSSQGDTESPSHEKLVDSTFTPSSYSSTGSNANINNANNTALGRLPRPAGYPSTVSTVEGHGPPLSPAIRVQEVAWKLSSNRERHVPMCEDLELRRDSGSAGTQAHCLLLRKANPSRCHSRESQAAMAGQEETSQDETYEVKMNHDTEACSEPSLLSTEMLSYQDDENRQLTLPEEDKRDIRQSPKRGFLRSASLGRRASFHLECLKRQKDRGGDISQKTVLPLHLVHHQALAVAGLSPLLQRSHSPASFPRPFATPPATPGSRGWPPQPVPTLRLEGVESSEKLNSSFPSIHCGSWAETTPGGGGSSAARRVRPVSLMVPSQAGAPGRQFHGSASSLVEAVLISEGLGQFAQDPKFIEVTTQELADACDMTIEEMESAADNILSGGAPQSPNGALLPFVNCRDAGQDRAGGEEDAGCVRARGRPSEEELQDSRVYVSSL

With `O=C(NC[C@H](c1ccc(Cl)cc1)N1CCOCC1)c1sc(-c2ncccn2)nc1C(F)(F)F` the Cmax [1] was 2.7 µM, the Tmax [2] was 1 h and the “inhibition (INH)” value [3] was “Not Active”. The “Cp(f)” value [4] was 0.497 µM, the “Cp(f)” value [5] was 0.0224 µM and the AUC(0-t) at 8 h [6] was 399 µM·h. The Tmax [7] was 0.58 h, the Cmax [8] was 61.6 µM and the CLint scaled at 1 h, 1 µM (in vitro) was 43.3 mL/min/kg. The bioavailability [9] was at least 100%, the Tmax [10] was 4 h and the “inhibition (INH)” value (Cytochrome P450 2C8) was “Not Active”. For the same compound, the IC50 (P2X purinoceptor 7) was 2.4 nM, the “inhibition (INH)” value (Cytochrome P450 1A2) was “Not Active” and the Cmax [11] was 140 µM. For the same compound, the Activity (Mus musculus) was “Non-Toxic”.
